Key:
SK-MEL-28 = assay: NCI-60 screening, SK-MEL-28; type: cell-based; details: Homo sapiens, SK-MEL-28, read-out: GI50, SK-MEL-28
HDAC8 = HDAC8 (Homo sapiens, UniProt Q9BY41); assay: In vitro HDAC enzyme assay; type: biochemical
NCI-H522 = assay: NCI-60 screening, NCI-H522; type: cell-based; details: Homo sapiens, NCI-H522, read-out: GI50, NCI-H522
EKVX = assay: NCI-60 screening, EKVX; type: cell-based; details: Homo sapiens, read-out: GI50, EKVX
M14 = assay: NCI-60 screening, M14; type: cell-based; details: Homo sapiens, M14, read-out: GI50, M14
MDA-MB-231 = assay: cells; type: cell-based; details: Homo sapiens, MDA-MB-231, read-out: Antiproliferative effect IC50, MDA-MB-231
RPMI-8226 = assay: cells; type: cell-based; details: Homo sapiens, RPMI-8226, read-out: Antiproliferative effect IC50, RPMI-8226
RPMI-8226 cells = assay: Apoptosis assay; type: cell-based, human; details: 1 μM, 48 h, flow cytometry
CCRF-CEM = assay: NCI-60 screening, CCRF-CEM; type: cell-based; details: Homo sapiens, read-out: GI50, CCRF-CEM
HDAC1 = HDAC1 (Homo sapiens, UniProt Q13547); assay: In vitro HDAC enzyme assay; type: biochemical
MDA-MB-231/ATCC = assay: NCI-60 screening, MDA-MB-231/ATCC; type: cell-based; details: Homo sapiens, MDA-MB-231, read-out: GI50, MDA-MB-231/ATCC
JAK1 = JAK1 (Homo sapiens, UniProt P23458); assay: Kinase inhibition assay; type: biochemical
HDAC11 = HDAC11 (Homo sapiens, UniProt Q96DB2); assay: In vitro HDAC enzyme assay; type: biochemical
HS 578 T = assay: NCI-60 screening, HS 578 T; type: cell-based; details: Homo sapiens, read-out: GI50, HS 578 T
ACHN = assay: NCI-60 screening, ACHN; type: cell-based; details: Homo sapiens, read-out: GI50, ACHN
SNB-75 = assay: NCI-60 screening, SNB-75; type: cell-based; details: Homo sapiens, SNB-75, read-out: GI50, SNB-75
MALME-3M = assay: NCI-60 screening, MALME-3M; type: cell-based; details: Homo sapiens, read-out: GI50, MALME-3M
HDAC4 = HDAC4 (Homo sapiens, UniProt P56524); assay: In vitro HDAC enzyme assay; type: biochemical
SK-MEL-2 = assay: NCI-60 screening, SK-MEL-2; type: cell-based; details: Homo sapiens, SK-MEL-2, read-out: GI50, SK-MEL-2
SR = assay: NCI-60 screening, SR; type: cell-based; details: Homo sapiens, read-out: GI50, SR
LOX IMVI = assay: NCI-60 screening, LOX IMVI; type: cell-based; details: Homo sapiens, read-out: GI50, LOX IMVI
SK-MEL-5 = assay: NCI-60 screening, SK-MEL-5; type: cell-based; details: Homo sapiens, SK-MEL-5, read-out: GI50, SK-MEL-5
786-0 = assay: NCI-60 screening, 786-0; type: cell-based; details: Homo sapiens, 786-0, read-out: GI50, 786-0
HDAC7 = HDAC7 (Homo sapiens, UniProt Q8WUI4); assay: In vitro HDAC enzyme assay; type: biochemical
HDAC2 = HDAC2 (Homo sapiens, UniProt Q92769); assay: In vitro HDAC enzyme assay; type: biochemical
K-562 = assay: NCI-60 screening, K-562; type: cell-based; details: Homo sapiens, K562, read-out: GI50, K-562
[1] = Microsomal stability assay; type: in vitro ADME; details: human, human liver microsomes, pH 7.4
Summary of the method: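 Human liver microsomes at 0.8 mg/mL, with magnesium chloride and potassium phosphate buffer (pH 7.4), incubated with test compound at 0.5 μM. Mix prewarmed 5 min at 37 °C, then started with NADPH. Stopped at 0, 5, 10, 15, 30, 60 or 90 min with ice-cold ethyl acetate, spun 4000 rpm for 10 min at 4 °C. Supernatant analysed by LC-MS/MS and half-life determined.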

UACC-257 = assay: NCI-60 screening, UACC-257; type: cell-based; details: Homo sapiens, UACC-257, read-out: GI50, UACC-257
OVCAR-3 = assay: NCI-60 screening, OVCAR-3; type: cell-based; details: Homo sapiens, OVCAR-3, read-out: GI50, OVCAR-3
SNB-19 = assay: NCI-60 screening, SNB-19; type: cell-based; details: Homo sapiens, SNB-19, read-out: GI50, SNB-19
A549/ATCC = assay: NCI-60 screening, A549/ATCC; type: cell-based; details: Homo sapiens, A549, read-out: GI50, A549/ATCC
JAK2 = JAK2 (Homo sapiens, UniProt O60674); assay: Kinase inhibition assay; type: biochemical
UACC-62 = assay: NCI-60 screening, UACC-62; type: cell-based; details: Homo sapiens, UACC-62, read-out: GI50, UACC-62

HDAC2, sequence (Q92769 whole entry): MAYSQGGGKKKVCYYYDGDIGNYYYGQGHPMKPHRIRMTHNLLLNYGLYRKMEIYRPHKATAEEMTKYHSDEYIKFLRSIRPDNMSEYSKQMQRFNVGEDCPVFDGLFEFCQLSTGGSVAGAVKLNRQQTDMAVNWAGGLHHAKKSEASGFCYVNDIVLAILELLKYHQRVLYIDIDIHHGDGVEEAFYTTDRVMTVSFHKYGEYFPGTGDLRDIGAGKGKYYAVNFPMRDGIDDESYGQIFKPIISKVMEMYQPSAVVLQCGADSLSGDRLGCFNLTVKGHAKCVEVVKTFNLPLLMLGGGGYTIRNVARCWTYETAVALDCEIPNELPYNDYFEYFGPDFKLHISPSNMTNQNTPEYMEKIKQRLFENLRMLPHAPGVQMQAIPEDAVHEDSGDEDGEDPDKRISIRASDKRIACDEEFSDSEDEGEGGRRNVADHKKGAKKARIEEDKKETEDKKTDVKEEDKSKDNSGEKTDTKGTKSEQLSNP
HDAC1, sequence (Q13547 whole entry): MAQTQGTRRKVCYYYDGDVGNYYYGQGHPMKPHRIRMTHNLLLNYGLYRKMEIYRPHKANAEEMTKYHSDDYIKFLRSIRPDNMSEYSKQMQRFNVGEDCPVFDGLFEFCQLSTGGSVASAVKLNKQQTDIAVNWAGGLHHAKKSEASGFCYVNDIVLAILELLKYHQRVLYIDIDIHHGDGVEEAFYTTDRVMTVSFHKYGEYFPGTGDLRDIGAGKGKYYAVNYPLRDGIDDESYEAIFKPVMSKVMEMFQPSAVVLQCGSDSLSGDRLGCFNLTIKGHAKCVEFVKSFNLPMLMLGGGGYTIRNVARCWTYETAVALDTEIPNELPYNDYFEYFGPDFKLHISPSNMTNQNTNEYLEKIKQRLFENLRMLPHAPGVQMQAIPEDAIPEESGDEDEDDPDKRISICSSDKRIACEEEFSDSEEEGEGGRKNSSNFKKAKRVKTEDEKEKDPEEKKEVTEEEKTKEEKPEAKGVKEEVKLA
HDAC4, sequence (P56524 whole entry): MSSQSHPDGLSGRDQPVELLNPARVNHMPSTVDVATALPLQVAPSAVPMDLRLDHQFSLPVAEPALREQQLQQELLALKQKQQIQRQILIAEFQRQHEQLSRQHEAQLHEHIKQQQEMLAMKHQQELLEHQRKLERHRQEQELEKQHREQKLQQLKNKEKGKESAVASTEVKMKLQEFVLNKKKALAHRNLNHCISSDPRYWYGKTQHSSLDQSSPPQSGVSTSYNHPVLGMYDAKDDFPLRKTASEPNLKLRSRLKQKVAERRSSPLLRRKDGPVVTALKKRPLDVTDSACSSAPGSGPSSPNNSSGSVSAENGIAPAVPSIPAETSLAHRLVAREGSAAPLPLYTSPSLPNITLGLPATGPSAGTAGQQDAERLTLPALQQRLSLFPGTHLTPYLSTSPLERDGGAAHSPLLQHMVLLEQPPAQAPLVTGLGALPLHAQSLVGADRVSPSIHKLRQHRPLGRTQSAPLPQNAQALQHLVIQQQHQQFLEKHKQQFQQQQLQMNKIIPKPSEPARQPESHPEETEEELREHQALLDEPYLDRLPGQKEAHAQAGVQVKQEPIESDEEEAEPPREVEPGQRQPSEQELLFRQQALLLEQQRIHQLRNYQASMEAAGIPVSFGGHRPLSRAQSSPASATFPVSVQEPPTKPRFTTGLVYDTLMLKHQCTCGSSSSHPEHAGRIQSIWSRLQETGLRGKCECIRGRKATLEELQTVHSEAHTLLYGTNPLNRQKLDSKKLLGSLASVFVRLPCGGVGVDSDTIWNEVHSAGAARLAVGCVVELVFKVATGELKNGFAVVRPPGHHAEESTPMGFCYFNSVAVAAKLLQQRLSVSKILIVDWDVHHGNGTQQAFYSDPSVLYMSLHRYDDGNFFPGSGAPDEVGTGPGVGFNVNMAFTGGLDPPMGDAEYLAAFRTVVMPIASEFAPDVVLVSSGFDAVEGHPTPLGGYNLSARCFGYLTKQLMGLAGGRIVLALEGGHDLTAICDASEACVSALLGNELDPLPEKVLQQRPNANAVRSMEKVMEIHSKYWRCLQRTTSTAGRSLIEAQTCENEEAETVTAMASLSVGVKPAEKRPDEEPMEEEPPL
HDAC11, sequence (Q96DB2 whole entry): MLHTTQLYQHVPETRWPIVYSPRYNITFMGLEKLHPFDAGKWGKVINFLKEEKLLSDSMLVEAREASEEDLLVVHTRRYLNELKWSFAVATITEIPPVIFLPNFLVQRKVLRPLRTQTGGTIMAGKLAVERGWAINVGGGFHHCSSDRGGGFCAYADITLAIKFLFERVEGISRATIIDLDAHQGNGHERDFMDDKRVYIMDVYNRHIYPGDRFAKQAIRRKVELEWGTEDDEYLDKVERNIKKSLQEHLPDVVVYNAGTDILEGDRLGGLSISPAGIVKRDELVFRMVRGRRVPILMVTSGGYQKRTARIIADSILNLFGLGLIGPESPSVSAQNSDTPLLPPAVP
JAK1, sequence (P23458 whole entry): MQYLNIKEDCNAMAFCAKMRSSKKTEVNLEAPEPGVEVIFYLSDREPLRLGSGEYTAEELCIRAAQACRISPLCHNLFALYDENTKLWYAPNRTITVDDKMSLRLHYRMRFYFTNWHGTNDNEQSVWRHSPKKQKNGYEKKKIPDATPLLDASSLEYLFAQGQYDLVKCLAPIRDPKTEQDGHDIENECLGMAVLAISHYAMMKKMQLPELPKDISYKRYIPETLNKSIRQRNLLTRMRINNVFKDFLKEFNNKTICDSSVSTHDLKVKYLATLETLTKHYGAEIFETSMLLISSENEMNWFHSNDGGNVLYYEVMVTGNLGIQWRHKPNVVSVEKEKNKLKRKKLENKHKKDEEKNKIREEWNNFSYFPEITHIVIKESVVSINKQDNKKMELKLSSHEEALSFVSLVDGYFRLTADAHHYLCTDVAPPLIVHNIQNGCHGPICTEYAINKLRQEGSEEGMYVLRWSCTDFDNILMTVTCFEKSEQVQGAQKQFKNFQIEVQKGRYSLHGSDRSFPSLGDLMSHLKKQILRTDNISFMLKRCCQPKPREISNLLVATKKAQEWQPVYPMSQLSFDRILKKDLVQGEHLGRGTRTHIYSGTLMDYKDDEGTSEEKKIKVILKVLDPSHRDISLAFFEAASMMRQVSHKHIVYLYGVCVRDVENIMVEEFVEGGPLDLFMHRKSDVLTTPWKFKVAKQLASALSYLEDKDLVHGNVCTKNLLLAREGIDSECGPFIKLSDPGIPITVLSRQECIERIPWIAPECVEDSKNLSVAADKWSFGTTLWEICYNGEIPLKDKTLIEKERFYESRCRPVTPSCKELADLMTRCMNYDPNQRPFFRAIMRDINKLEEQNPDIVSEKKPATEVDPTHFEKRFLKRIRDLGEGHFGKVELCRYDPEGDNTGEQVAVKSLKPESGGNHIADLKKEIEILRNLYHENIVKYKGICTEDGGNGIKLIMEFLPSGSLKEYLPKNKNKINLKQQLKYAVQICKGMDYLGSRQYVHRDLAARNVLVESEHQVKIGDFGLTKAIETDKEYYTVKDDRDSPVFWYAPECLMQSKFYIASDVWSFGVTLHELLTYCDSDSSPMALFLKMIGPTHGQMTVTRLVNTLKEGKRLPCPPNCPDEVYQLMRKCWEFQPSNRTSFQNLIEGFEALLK
JAK2, sequence (O60674 whole entry): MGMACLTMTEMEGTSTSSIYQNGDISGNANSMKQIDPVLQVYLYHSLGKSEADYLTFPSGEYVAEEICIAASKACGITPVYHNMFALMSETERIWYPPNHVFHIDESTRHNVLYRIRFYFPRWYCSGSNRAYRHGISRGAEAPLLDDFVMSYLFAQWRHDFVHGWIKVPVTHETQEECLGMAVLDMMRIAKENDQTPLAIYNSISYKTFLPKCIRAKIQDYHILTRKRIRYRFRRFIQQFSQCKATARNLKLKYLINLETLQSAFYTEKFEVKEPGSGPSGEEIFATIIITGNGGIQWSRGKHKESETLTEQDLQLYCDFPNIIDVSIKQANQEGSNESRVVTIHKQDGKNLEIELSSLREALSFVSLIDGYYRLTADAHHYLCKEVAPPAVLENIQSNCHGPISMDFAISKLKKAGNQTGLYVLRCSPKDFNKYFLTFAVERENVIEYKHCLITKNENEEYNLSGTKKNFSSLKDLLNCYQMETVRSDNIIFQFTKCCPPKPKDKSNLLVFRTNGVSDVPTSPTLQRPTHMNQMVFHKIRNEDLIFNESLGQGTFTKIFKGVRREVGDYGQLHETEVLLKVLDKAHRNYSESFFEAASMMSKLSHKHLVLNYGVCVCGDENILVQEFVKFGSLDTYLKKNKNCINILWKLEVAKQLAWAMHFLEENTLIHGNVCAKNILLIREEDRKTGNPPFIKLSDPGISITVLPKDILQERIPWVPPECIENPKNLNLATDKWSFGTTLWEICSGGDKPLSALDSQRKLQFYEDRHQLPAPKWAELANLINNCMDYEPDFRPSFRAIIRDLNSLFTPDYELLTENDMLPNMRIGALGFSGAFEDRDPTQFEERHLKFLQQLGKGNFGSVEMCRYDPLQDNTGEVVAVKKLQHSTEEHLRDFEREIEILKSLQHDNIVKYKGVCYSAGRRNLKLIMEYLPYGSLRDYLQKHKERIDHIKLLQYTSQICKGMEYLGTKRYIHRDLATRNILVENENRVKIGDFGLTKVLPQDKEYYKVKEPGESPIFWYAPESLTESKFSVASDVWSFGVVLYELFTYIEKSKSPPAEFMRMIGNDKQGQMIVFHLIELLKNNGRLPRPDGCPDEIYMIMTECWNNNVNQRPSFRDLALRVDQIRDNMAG
HDAC8, sequence (Q9BY41 whole entry): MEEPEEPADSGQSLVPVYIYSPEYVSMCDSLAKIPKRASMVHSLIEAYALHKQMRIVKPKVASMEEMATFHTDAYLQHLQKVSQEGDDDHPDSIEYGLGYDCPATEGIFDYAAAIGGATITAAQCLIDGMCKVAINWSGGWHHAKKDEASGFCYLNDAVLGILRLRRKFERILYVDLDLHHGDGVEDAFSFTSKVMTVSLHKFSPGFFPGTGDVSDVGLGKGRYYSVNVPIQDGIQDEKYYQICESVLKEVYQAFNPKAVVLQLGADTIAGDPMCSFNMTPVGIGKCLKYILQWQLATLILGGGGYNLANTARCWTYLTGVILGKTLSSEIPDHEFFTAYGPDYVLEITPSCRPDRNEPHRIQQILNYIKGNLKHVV

**Q.** With `O=C(NO)c1ccc(CNc2nc3cccc(-c4ccc5c(c4)OCO5)n3n2)cc1` [Compound 19, 4-(((5-(Benzo[d][1, 3]dioxol-5-yl)-[1,2, 4]triazolo[1,5-a]pyridin-2-yl)amino)methyl)-N-hydroxybenzamide] as the compound, how does the GI50 (SK-MEL-28) read?
**A.** 480 nM

**Q.** And the IC50 (HDAC8)?
**A.** 640 ± 28.3 nM

**Q.** What about the GI50 (NCI-H522) of the same compound?
**A.** 100 nM

**Q.** And the GI50 (EKVX)?
**A.** 780 nM

**Q.** And the GI50 (M14)?
**A.** 550 nM

**Q.** And the IC50 (MDA-MB-231)?
**A.** 750 ± 30 nM

**Q.** What about the IC50 (RPMI-8226) of the same compound?
**A.** 120 ± 10 nM

**Q.** What about the “Induction of RPMI-8226 cells apoptosis” value (RPMI-8226 cells) of the same compound?
**A.** 85.3%

**Q.** What about the GI50 (CCRF-CEM) of the same compound?
**A.** 310 nM

**Q.** What about the IC50 (HDAC1) of the same compound?
**A.** 25.4 ± 1.2 nM

**Q.** And the “Fold weaker on HDAC1 than HDAC6” value (HDAC1; IC50 HDAC1 vs HDAC6)?
**A.** ~6 fold

**Q.** What about the GI50 (MDA-MB-231/ATCC) of the same compound?
**A.** 690 nM

**Q.** And the IC50 (JAK1)?
**A.** 165 ± 13 nM

**Q.** What about the IC50 (HDAC11) of the same compound?
**A.** 1400 ± 102 nM

**Q.** What about the GI50 (HS 578 T) of the same compound?
**A.** 140 nM

**Q.** And the GI50 (ACHN)?
**A.** 550 nM

**Q.** What about the GI50 (SNB-75) of the same compound?
**A.** 350 nM

**Q.** And the GI50 (MALME-3M)?
**A.** 250 nM

**Q.** And the IC50 (HDAC4)?
**A.** > 50 µM

**Q.** And the “HDAC4 IC50” value (HDAC4; duplicate, SD <15%)?
**A.** no activity

**Q.** And the GI50 (SK-MEL-2)?
**A.** 250 nM

**Q.** What about the GI50 (SR) of the same compound?
**A.** 100 nM

**Q.** And the GI50 (LOX IMVI)?
**A.** 690 nM

**Q.** And the GI50 (SK-MEL-5)?
**A.** 550 nM

**Q.** What about the GI50 (786-0) of the same compound?
**A.** 1000 nM

**Q.** And the IC50 (HDAC7)?
**A.** 715 ± 33.5 nM

**Q.** What about the IC50 (HDAC2) of the same compound?
**A.** 36.5 ± 0.95 nM

**Q.** What about the “Fold weaker on HDAC2 than HDAC6” value (HDAC2; IC50 HDAC2 vs HDAC6) of the same compound?
**A.** ~8.5 fold

**Q.** What about the GI50 (K-562) of the same compound?
**A.** 320 nM

**Q.** What about the half-life at 0.5 μM [1] of the same compound?
**A.** 870 min

**Q.** And the GI50 (UACC-257)?
**A.** 360 nM

**Q.** And the GI50 (OVCAR-3)?
**A.** 420 nM

**Q.** What about the GI50 (SNB-19) of the same compound?
**A.** 1000 nM

**Q.** And the GI50 (A549/ATCC)?
**A.** 890 nM

**Q.** And the IC50 (JAK2)?
**A.** 278 ± 20 nM

**Q.** What about the GI50 (UACC-62) of the same compound?
**A.** 420 nM

From PMC11463018 (Journal of Enzyme Inhibition and Medicinal Chemistry, 2024)
